# Assay results as given in ChEMBL document CHEMBL2396611, “Synthesis and mechanism of hypoglycemic activity of benzothiazole derivatives” (J Med Chem, 2013).
# Activity calls are given as the source filed them. The rule behind the calls is not given here.
# Key:
# [1] = system: L6; assay: Effect on […] level in rat L6 cells at 3.5 mmol/L after 20 mins in presence of HCGM (reference value: 23 mmol/L); assay type: ADME, cell-based; conditions: l6, 20 min, 3500 µM
# Procedure, shortened: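 Fully differentiated L6 myotubes preconditioned in medium with 23.0 mmol/L D-glucose, then exposed 20 min. Cells washed in cold 0.15 M Tris-HCl pH 7.75, extracted with ice-cold 0.5% TCA, diluted in Tris-HCl and spun 12,000 rpm, 30 min, 4 °C. Supernatant ATP measured by colorimetric kit, expressed per mg protein. Mean ± SEM; two-tailed t test against untreated 23.0 mmol/L glucose cells.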
# [2] = molecular target: 5'-AMP-activated protein kinase catalytic subunit alpha-2 (Rattus norvegicus) (UniProt Q09137); assay: (§1) Activation of AMPK in rat L6 cells assessed as increase of [3H]dGlc uptake after 5 hrs; assay type: cell-based
# Procedure, shortened: (§2)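 Fully differentiated L6 myotubes preincubated 24 h in αMEM with 2% FCS and 23.0 mmol/L D-glucose, then 4 h serum-free with 0.5% BSA. Compound or DMSO vehicle given for the indicated times or concentrations. Uptake read after 5 min at room temperature in PBS pH 7.4 with 0.1 mmol/L dGlc and 1.3 μCi/mL [3H]dGlc, by scintillation of SDS lysates. Zero-time basal rate set as 100%; n=6.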
# [3] = system: L6; assay: Activation of AMPKalpha in rat L6 cells assessed as phosphorylation at Thr172 at 100 uM up to 5 hrs by Western blot analysis; assay type: cell-based
# Procedure, shortened: (§3)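 L6 myotubes exposed for the indicated times to test compound (100 μM in the first series; 50–150 μM in the second) or 4 mM AICAR. Whole-cell lysates immunoblotted for pThr172-AMPKα, AMPKα and α-tubulin; band densities from three independent experiments vs respective controls.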
# [4] = molecular target: 5'-AMP-activated protein kinase catalytic subunit alpha-2 (Rattus norvegicus) (UniProt Q09137); assay: Activation of AMPK in rat L6 cells assessed as increase of [3H]dGlc uptake at 10 to 200 uM; assay type: cell-based; conditions: TDE = time-dependent effect; procedure, shortened: as §2
# [5] = Lipophilicity, log P of the compound; assay type: physicochemical; conditions: octanol/water
# [6] = molecular target: 5'-AMP-activated protein kinase catalytic subunit alpha-2 (Rattus norvegicus) (UniProt Q09137); assay: Activation of AMPK in rat L6 cells assessed as increase of [3H]dGlc uptake at 100 uM after 10 to 40 hrs; assay type: cell-based; procedure, shortened: as §2
# [7] = system: L6; assay: Effect on ATP/AMP ratio in rat L6 cells at >100 uM; assay type: ADME, cell-based
# [8] = molecular target: 5'-AMP-activated protein kinase catalytic subunit alpha-2 (Rattus norvegicus, UniProt Q09137); assay: as §1; assay type: cell-based; procedure, shortened: as §2
# [9] = system: L6; assay: Activation of AMPKalpha in rat L6 cells assessed as phosphorylation at Thr172 at 100 uM after 40 mins by Western blot analysis; assay type: cell-based; procedure, shortened: as §3
# [10] = molecular target: 5'-AMP-activated protein kinase catalytic subunit alpha-2 (Rattus norvegicus) (UniProt Q09137); assay: Activation of AMPK in rat L6 cells assessed as increase of [3H]dGlc uptake at 50 uM after 5 hrs relative to control; assay type: cell-based; procedure, shortened: as §2
# [11] = system: L6; assay: Activation of AMPKalpha in rat L6 cells assessed as phosphorylation at Thr172 at 100 uM after 60 mins by Western blot analysis; assay type: cell-based; procedure, shortened: as §3
# [12] = molecular target: 5'-AMP-activated protein kinase catalytic subunit alpha-2 (Rattus norvegicus) (UniProt Q09137); assay: Activation of AMPK in rat L6 cells assessed as increase of [3H]dGlc uptake at 5 uM after 5 hrs relative to control; assay type: cell-based; procedure, shortened: as §2
# [13] = molecular target: 5'-AMP-activated protein kinase catalytic subunit alpha-2 (Homo sapiens) (UniProt P54646); assay: Activation of human recombinant AMPK at 20 uM after 30 mins relative to control
# Procedure, shortened: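 Recombinant human full-length AMPK assayed with a commercial luminescent kit. Compound at 20 μM or DMSO vehicle (1% v/v) added to the reaction mix for 30 min at ambient temperature. Activity read by luminometer against a calibration curve; basal activity with DMSO set as 100%.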
# [14] = molecular target: 5'-AMP-activated protein kinase catalytic subunit alpha-2 (Rattus norvegicus) (UniProt Q09137); assay: Activation of AMPK in rat L6 cells assessed as increase of [3H]dGlc uptake at 150 uM after 5 hrs relative to control; assay type: cell-based; procedure, shortened: as §2
# [15] = system: L6; assay: Activation of AMPKalpha in rat L6 cells assessed as phosphorylation at Thr172 at 150 uM after 40 mins to 5 hrs by Western blot analysis; assay type: cell-based; procedure, shortened: as §3
# [16] = molecular target: 5'-AMP-activated protein kinase catalytic subunit alpha-2 (Rattus norvegicus) (UniProt Q09137); assay: Activation of AMPK in rat L6 cells assessed as increase of [3H]dGlc uptake at 100 uM after 5 hrs in absence of insulin; assay type: cell-based; procedure, shortened: as §2
# [17] = system: L6; assay: Activation of AMPKalpha in rat L6 cells assessed as phosphorylation at Thr172 at 100 uM after 24 hrs by Western blot analysis; assay type: cell-based; procedure, shortened: as §3
# [18] = molecular target: 5'-AMP-activated protein kinase catalytic subunit alpha-2 (Rattus norvegicus) (UniProt Q09137); assay: Activation of AMPK in rat L6 cells assessed as increase of [3H]dGlc uptake at 100 uM after 24 hrs; assay type: cell-based; procedure, shortened: as §2
# [19] = molecular target: 5'-AMP-activated protein kinase catalytic subunit alpha-2 (Rattus norvegicus) (UniProt Q09137); assay: Activation of AMPK in rat L6 cells assessed as increase of [3H]dGlc uptake at > 0.5 mmol/L after 5 hrs; assay type: cell-based
# [20] = molecular target: 5'-AMP-activated protein kinase catalytic subunit alpha-2 (Rattus norvegicus) (UniProt Q09137); assay: Activation of AMPK in rat L6 cells assessed as phosphorylation at Thr172 at > 0.5 mmol/L after 5 hrs by Western blot analysis; assay type: cell-based
# 5'-AMP-activated protein kinase catalytic subunit alpha-2, sequence (Q09137 whole entry): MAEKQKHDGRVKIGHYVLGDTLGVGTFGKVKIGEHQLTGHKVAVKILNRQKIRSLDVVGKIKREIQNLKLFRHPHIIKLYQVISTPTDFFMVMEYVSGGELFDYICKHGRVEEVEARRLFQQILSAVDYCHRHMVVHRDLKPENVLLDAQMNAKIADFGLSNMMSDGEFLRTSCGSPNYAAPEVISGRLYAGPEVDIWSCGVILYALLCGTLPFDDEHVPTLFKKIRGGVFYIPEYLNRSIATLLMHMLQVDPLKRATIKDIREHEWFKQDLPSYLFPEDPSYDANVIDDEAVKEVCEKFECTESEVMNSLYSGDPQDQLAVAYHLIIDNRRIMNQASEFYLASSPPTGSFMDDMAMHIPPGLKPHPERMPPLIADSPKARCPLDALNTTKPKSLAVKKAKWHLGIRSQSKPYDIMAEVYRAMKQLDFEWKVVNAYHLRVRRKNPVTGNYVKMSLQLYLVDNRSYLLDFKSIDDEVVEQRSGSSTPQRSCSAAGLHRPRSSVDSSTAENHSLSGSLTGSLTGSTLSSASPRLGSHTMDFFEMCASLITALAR
# 5'-AMP-activated protein kinase catalytic subunit alpha-2 (Rattus norvegicus), sequence (Q09137 whole entry): as above
# 5'-AMP-activated protein kinase catalytic subunit alpha-2 (Homo sapiens), sequence (P54646 whole entry, looked up): as the sequence (Q09137 whole entry) above, with V114M, Q150H, I241V, T348S, M355S, V502F, S505T, N509S, A528V, A549T counted along it
structure (smiles),measurement,setting,value
"O=[N+]([O-])c1ccc(O)c([N+](=O)[O-])c1 [2,4-DINITROPHENOL]",Activity,[1],0.42 mmol/mg
CCCNC(=O)CSc1nc2ccc(OCC)cc2s1,Activity,[2],Dose-dependent effect
same,Activity,[3],Active
same,Activity,[4],tde
Oc1ccc2nc(S)sc2c1,logP,[5],1.96
CCC1SC(N)=NC1=O (centres undefined),Activity,[6],inactive
same,Activity,[7],Toxic
same,EC50,[8],61.5 µM
same,Activity,[3],inactive
same,Activity,[9],Active
CCOc1ccc2nc(SCCC(=O)O)sc2c1,fold change (FC),[10],1.8
same,Activity,[11],Active
Cc1cc(-c2ccc(/C=C3/S/C(=N\c4ccc(Cl)c(C(=O)O)c4)NC3=O)o2)c([N+](=O)[O-])cc1C,Activity,[2],Dose-dependent effect
same,fold change (FC),[12],1.4
same,fold change (FC),[13],2.04
same,Activity,[4],tde
CCOc1ccc2nc(SSc3nc4ccc(OCC)cc4s3)sc2c1,Activity,[14],189%
same,Activity,[15],Active
CCOc1ccc2nc(S)sc2c1,logP,[5],3.17
same,EC50,[8],76.1 µM
same,Activity,[16],Active
same,Activity,[17],Active
same,Activity,[18],Active
NC1=NC(=O)/C(=C\C=C\c2ccc([N+](=O)[O-])o2)S1,Activity,[19],Active
same,Activity,[20],Active
Oc1nc2ccc(Br)cc2s1,EC50,[8],72.9 µM
same,Activity,[16],Active
same,Activity,[17],Active
same,Activity,[18],Active
